Screening results deposited in PubChem by Broad Institute.
The list is not random: actives were taken first. Their share in the collection is about 0.86%.
AF4-AF9 inh: MLL-AF4/AF9 protein interaction inhibition. P42568. inhibition, % at 10 µM. 0.47% of 350,000 active. AlphaScreen, biotin-AF4 peptide binding to FLAG-AF9;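 active = every replicate reaching a set inhibition limit, whatever the replicate mean, cut at about 25% in these data; inconclusive = mean inhibition reaches that limit but some replicates miss it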;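 note: 0% = plate neutral control median and 100% = total signal loss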
S100A4 MyoIIA: blocks human S100A4 binding to myosin IIA peptide | P26447 | S100A4/TAMRA-MyoIIA peptide fluorescence polarization | inhibition, % at 10.7 µM | 0.14% of 360,000 active | AID 652163;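 active = mean inhibition of at least 70% across replicates, with every replicate also reaching that level; inconclusive = mean inhibition reaches 70% but some replicates fall short; inactive = mean inhibition below 70%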
Target sequence (P26447 whole entry, looked up): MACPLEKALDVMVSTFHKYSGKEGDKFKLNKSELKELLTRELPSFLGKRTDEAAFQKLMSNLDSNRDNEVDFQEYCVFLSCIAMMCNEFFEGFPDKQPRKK
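Material: S100A4 monomer protein | Medium: HEPES pH 7.2 with CaCl2, KCl, NaCl, DTT, Triton | Reagent: Labelled myosin peptide probe, 5 nM | Doses: One dose per compound | Times: 5 min incubation before reading | Benchmarks: Neutral control DMSO, positive control TFP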
Rtt109 Vps75: blocks Candida albicans Rtt109/Vps75 acetyltransferase activity; AID 540336; 0.16% of 330,000 active; purified Rtt109/Vps75, ThioGlo CoA-SH fluorescence, 4 h; Q5AAJ8; inhibition, % at 34.9 µM;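 active = inhibition of at least 50% in every replicate; inconclusive = best replicate reaches 50% inhibition but some replicates fall short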
Target sequence (Q5AAJ8 whole entry, looked up): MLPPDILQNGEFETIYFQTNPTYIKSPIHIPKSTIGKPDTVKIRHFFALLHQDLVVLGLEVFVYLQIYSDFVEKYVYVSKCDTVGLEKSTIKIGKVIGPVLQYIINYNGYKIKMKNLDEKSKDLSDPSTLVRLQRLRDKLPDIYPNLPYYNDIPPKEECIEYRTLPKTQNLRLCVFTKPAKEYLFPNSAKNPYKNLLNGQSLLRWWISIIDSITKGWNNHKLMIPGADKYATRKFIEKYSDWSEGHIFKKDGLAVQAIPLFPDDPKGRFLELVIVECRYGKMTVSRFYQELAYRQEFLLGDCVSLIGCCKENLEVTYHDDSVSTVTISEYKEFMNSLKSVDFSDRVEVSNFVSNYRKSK
ERAP1 HTS inh: ERAP1 (human) enzyme inhibition; AID 652197; inhibition, % at 10.7 µM; 0.15% of 340,000 active; Q9NZ08; recombinant ERAP1, Leu-AMC fluorescence, 60 min;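 active = mean replicate inhibition of at least 30%, or all replicates individually reaching that 30% level; inactive = mean below 30% and not every replicate reaching it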;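 note: 0% = neutral control wells and 100% = L-leucinethiol positive control wells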
miR-122 sensor: miR-122 inhibition in Huh7 cells | Huh7 miR-122 Renilla luciferase sensor, 48 h; neutral wells = 0, positive control = 100 | activation (reporter increase), % at 12.5 µM | 0.3% of 340,000 active;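 active = mean replicate activation score at least 90 and every replicate individually at or above 90; inconclusive = only one of the two criteria met; inactive = neither criterion met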;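 note: higher luciferase means less miR-122 activity so hits act as miR-122 inhibitors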
miR-27b select: selectivity of miR-122 inhibitors: effect on miR-27b in Huh7; Huh7 miR-27b levels, qRT-PCR, 48 h; relative miR-27b level (unnormalised ratio), ratio at 35 µM; shares compounds with miR-122 sensor; AID 687039; 35 tested, under 10 active;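 active = compounds lowering miR-27b whose fitted half-maximal dose is at most twice their top tested dose; inconclusive = flat curve with moderate drop, or poor fit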
Alpha interfer: interferes with the AlphaScreen assay signal. shares compounds with AF4-AF9 inh. AlphaScreen interference counter-screen, signal luminescence. AC50, µM (series often up to 12 µM), for inactives: at the highest dose activity change, negative = inhibition. 45% of 530 active. AID 720494; cut-off not given, nearly all actives have AC50 up to about 14 µM
* marks the source's active call; other numbers are inactive results; [ ] = remark or other dose.

COc1cccc(N2CCN(C(=O)c3oc4ccccc4c3NC(=O)CCc3cc(OC)no3)CC2)c1 was read as AF4-AF9 inh 5, S100A4 MyoIIA 0, Rtt109 Vps75 -1, ERAP1 HTS inh -6, miR-122 sensor inconclusive and miR-27b select 0.64.
`C[n+]1c(-c2ccc(C=NNC(=O)c3ccc(C(=O)NN=Cc4ccc(-c5cn6ccccc6[n+]5C)cc4)cc3)cc2)cn2ccccc21` gave AF4-AF9 inh 78*, S100A4 MyoIIA 3, Rtt109 Vps75 5, ERAP1 HTS inh -2, miR-122 sensor 0 and Alpha interfer -18%.
`Oc1c(C(Nc2cccc(C(F)(F)F)c2)c2cccnc2)ccc2cccnc12` (stereo unspecified) gave Rtt109 Vps75 -8.
For CN(C)CCNc1ncnc2c1sc1nc(-c3ccccc3)c3c(c12)CCCC3 the results were AF4-AF9 inh inconclusive, S100A4 MyoIIA -14, Rtt109 Vps75 5, ERAP1 HTS inh -9, miR-122 sensor -35 and Alpha interfer -14%.
For CCOc1ccccc1CNS(=O)(=O)c1cc(-c2cc(C)no2)ccc1OC the results were AF4-AF9 inh 0, S100A4 MyoIIA -5, Rtt109 Vps75 1, ERAP1 HTS inh -7 and miR-122 sensor 53.
For CC1CCCCN1C(=O)c1cc2nc(-c3ccccc3)cc(-c3ccccc3)n2n1 (stereo unspecified) the results were Rtt109 Vps75 -4, miR-122 sensor 121* and miR-27b select 0.9.
For O=S(=O)(Nc1cccc2[nH]ncc12)c1ccc(F)c2ncccc12 the results were miR-27b select 0.89.
NC(N)=NCCCS(=O)(=O)Nc1ccc(Nc2c3ccccc3nc3cc([N+](=O)[O-])ccc23)cc1 was read as AF4-AF9 inh 78*, S100A4 MyoIIA -5, Rtt109 Vps75 3, ERAP1 HTS inh 14, miR-122 sensor -5 and Alpha interfer 5.6µM*.
For Cc1ccc(NNC(=O)c2cc(C(C)(C)C)nn2Cc2ccccc2)cc1 the results were S100A4 MyoIIA -2, Rtt109 Vps75 1, ERAP1 HTS inh -1 and miR-122 sensor 0.
COc1ccc(NC(=O)Nc2ccc3c(c2)C(=O)N([C@@H](C)CO)C[C@H](C)[C@@H](CN(C)C(=O)Nc2ccc(C(F)(F)F)cc2)OCCCC[C@H](C)O3)cc1 was read as AF4-AF9 inh -8, S100A4 MyoIIA -1, ERAP1 HTS inh -5 and miR-122 sensor -16[16.7 µM].
For CCN(CC)CCNC(=O)c1ccc(NC(=O)c2cccc(S(=O)(=O)N3c4ccccc4CC3C)c2)cc1 (stereo unspecified) the results were AF4-AF9 inh 31*, S100A4 MyoIIA 1, Rtt109 Vps75 7, ERAP1 HTS inh 8, miR-122 sensor 7 and Alpha interfer -4%.
`Cc1ccc(NS(=O)(=O)c2cc(C(=O)NCc3ccccn3)ccc2Cl)cc1C` gave Rtt109 Vps75 8, miR-122 sensor 101* and miR-27b select 0.97.
`CN1CCN(C(c2ccccn2)c2cc(Cl)c3cccnc3c2O)CC1` (stereo unspecified) gave AF4-AF9 inh 39*, S100A4 MyoIIA 2, Rtt109 Vps75 56*, ERAP1 HTS inh 5, miR-122 sensor -1 and Alpha interfer -7%.
`NNC(=S)NC1CC2CC1C1C=CCC21` (stereo unspecified) gave S100A4 MyoIIA 1, Rtt109 Vps75 3, ERAP1 HTS inh 1 and miR-122 sensor 3.
Screening COc1ccc(S(=O)(=O)Nc2ccc3c(c2)CC(=O)N([C@H](C)CO)C[C@@H](C)[C@H](CN(C)S(C)(=O)=O)O3)cc1 returned AF4-AF9 inh -1, S100A4 MyoIIA 3, ERAP1 HTS inh 0 and miR-122 sensor 4[16.7 µM].
Screening CN1[C@@H]2c3ccc(/C=C/c4ccccc4)c(=O)n3C[C@@H]2[C@@H](CO)[C@@H]1C(=O)N1CCCCC1 returned AF4-AF9 inh -2, S100A4 MyoIIA 4, ERAP1 HTS inh -44 and miR-122 sensor -1[16.7 µM].
Screening Cc1cc(C)c(S(=O)(=O)NC2CC3CCC2C3)c(C)c1 (stereo unspecified) returned AF4-AF9 inh -3, S100A4 MyoIIA 3, Rtt109 Vps75 6, ERAP1 HTS inh 2, miR-122 sensor 125* and miR-27b select 0.47.
For CCC(=O)N1C[C@@H](C)[C@@H](OC)CN(C)C(=O)c2cc(NC(=O)c3cnccn3)ccc2OC[C@H]1C the results were miR-122 sensor -3[16.7 µM].
For CCCCNS(=O)(=O)c1ccc2nc(-c3cccnc3)cc(C(=O)NC(C)CC)c2c1 (stereo unspecified) the results were AF4-AF9 inh 0, S100A4 MyoIIA 0, Rtt109 Vps75 4, ERAP1 HTS inh 5, miR-122 sensor inconclusive and miR-27b select 0.57.
For C[C@@H]1CN([C@H](C)CO)C(=O)c2cc(NC(=O)CCC(F)(F)F)ccc2O[C@@H]1CN(C)S(=O)(=O)c1cccs1 the results were AF4-AF9 inh -5, S100A4 MyoIIA 13, ERAP1 HTS inh 2 and miR-122 sensor -4[16.7 µM].
C[C@@H]1CCCCO[C@@H](CN(C)S(C)(=O)=O)[C@@H](C)CN([C@@H](C)CO)C(=O)c2cc(N(C)C)ccc2O1 was read as miR-122 sensor 1[16.7 µM].
Screening COc1cc(NCCCCCCN)c2ncccc2c1OC returned AF4-AF9 inh 43*, S100A4 MyoIIA 28, Rtt109 Vps75 3, ERAP1 HTS inh 0, miR-122 sensor -4 and Alpha interfer -30%.
`CCC(=O)N(C)C[C@@H]1Oc2ncc(C#Cc3ccccc3)cc2C(=O)N([C@H](C)CO)C[C@@H]1C` gave AF4-AF9 inh -1, S100A4 MyoIIA 8, ERAP1 HTS inh 0 and miR-122 sensor 19[16.7 µM].
Screening COC(=O)c1ccc2nc(C)cc(Nc3ccc(N(C)C)cc3)c2c1 returned AF4-AF9 inh 32*, S100A4 MyoIIA 1, Rtt109 Vps75 7, ERAP1 HTS inh 2, miR-122 sensor -6 and Alpha interfer -14%.
Screening Cc1ccc(NC(=S)N/N=C/c2ccc([N+](=O)[O-])s2)cc1 returned AF4-AF9 inh inconclusive, S100A4 MyoIIA -8, Rtt109 Vps75 -4, ERAP1 HTS inh 2 and Alpha interfer -18%.
O=C(N[C@@H]1CC[C@@H](CCNS(=O)(=O)c2cccc(Cl)c2)O[C@H]1CO)c1ccc(F)cc1 was read as AF4-AF9 inh -1, S100A4 MyoIIA -3 and ERAP1 HTS inh 3.
For COc1ccc(-c2oc3ccccc3c(=O)c2OC(C)=O)cc1 the results were AF4-AF9 inh 55*, S100A4 MyoIIA 3, Rtt109 Vps75 1, ERAP1 HTS inh -6, miR-122 sensor 3 and Alpha interfer 7.3µM*.
For Cc1ccc(C(c2cc(Cl)c3cccnc3c2O)N2CCN(C)CC2)cc1 (stereo unspecified) the results were Rtt109 Vps75 13 and miR-122 sensor 0.
CCOc1cc(C)c(S(=O)(=O)NC2CCCCC2)cc1C was read as Rtt109 Vps75 2, miR-122 sensor 198* and miR-27b select 0.91.
